# Assay results reported in PubChem BioAssay.
# Active and inactive are the calls of the source.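 How the source made its calls, unless noted: active means viability at or under a set limit in both replicates, limit being median viability minus 3 SD (cut at about 48% in these data, passing the limit was not always enough); inconclusive means at or under the limit in just one replicate; inactive means at or above the limit in both replicates.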
# Assays:
# [1] = reducers of endogenous Her2 protein level, primary screen, SKBR3 breast tumor cells, AlphaScreen, ATP viability (AID 461;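 active means Her2 level under about 52% in both replicate screens, with viability over 70% of control, limit read from the data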;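 on Her2 level: lower value means less Her2 protein in the cells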;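 on viability: percent of carrier control wells set as 100% viability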); settings: 18-24 h, measured here: SKBR3 viability, ATP luminescence, at 10 µM
# [2] = target: Receptor tyrosine-protein kinase erbB-2 (Homo sapiens) (UniProt P04626); assay: as above; settings: 18-24 h, at 10 µM, stronger effect = lower value
# [3] = SK-BR-3 cell growth inhibitors, pilot screen, 24 h, human (AID 572;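 active means viability at or below 10% of carrier control in both of two separate runs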;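 further: compound exposure lasted between 18 and 24 h rather than exactly 24 h; 100% = carrier-treated control wells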); settings: SK-BR-3 viability, CellTiter-Glo luminescence, at 10 µM, stronger effect = lower value
# [4] = HUVEC growth inhibition – cell-based, human, primary screen (AID 575;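 active means viability at or below 30% in both replicate assays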;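 further: 100% = median of untreated cell wells with 0.1% DMSO on each plate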); settings: HUVEC proliferation, CellTiter-Glo luminescence, 72 h; at 10 µM; stronger effect = lower value
# Summary of the method: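 Test system: primary human umbilical vein endothelial cells. Quantity: 1250 cells/well. Compound: single 10 µM dose, 0.1% DMSO, from 5x medium stock. Timing: 72 h treatment at 37 °C. Detection: ATP-based CellTiter-Glo luminescent read. Benchmarks: vehicle and MePR control wells. Format: 384-well plates coated with collagen.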
# [5] = growth inhibitors of H69AR lung tumor, primary screen, human, duplicate replicates (AID 580); settings: H69AR lung tumor cells viability, ATP luminescence, 72 h; at 10 µM; stronger effect = lower value;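 further: 100% = mean luminescence of untreated wells and 0% = no signal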
# [6] = reversal of MRP1-mediated doxorubicin resistance, pilot screen, H69AR cells, doxorubicin co-treatment (AID 601;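 active means viability loss from added drug above about 55%, and viability with drug at most 40%, in both replicates, limit read from the data, passing the limit was not always enough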); settings: CellTiter-Glo, 72 h, at 10 µM; for differential viability (reversal): stronger effect = higher value
# [7] = 384-well plate pilot, post-Golgi transport modulator project, inhibition of yeast transport mutant growth (AID 636; in the data active means inhibition above about 31%); settings: absorbance 615 nm, about 18 h, stronger effect = higher value
# [8] = growth suppression of yeast trafficking mutant, preliminary HTS, modulators of trafficking downstream of Golgi apparatus project, 1536-format plate, OD 615 nm (AID 637; in the data active means inhibition above about 30%); settings: yeast transport mutant growth, absorbance 615 nm, 18 h; stronger effect = higher value
# [9] = H69AR cells + 2 uM doxorubicin, measured here: viability with 2 uM doxorubicin, stronger effect = lower value
# [10] = H69AR cells, compound alone cytotoxicity
# Receptor tyrosine-protein kinase erbB-2 (Homo sapiens), sequence (P04626 whole entry, looked up): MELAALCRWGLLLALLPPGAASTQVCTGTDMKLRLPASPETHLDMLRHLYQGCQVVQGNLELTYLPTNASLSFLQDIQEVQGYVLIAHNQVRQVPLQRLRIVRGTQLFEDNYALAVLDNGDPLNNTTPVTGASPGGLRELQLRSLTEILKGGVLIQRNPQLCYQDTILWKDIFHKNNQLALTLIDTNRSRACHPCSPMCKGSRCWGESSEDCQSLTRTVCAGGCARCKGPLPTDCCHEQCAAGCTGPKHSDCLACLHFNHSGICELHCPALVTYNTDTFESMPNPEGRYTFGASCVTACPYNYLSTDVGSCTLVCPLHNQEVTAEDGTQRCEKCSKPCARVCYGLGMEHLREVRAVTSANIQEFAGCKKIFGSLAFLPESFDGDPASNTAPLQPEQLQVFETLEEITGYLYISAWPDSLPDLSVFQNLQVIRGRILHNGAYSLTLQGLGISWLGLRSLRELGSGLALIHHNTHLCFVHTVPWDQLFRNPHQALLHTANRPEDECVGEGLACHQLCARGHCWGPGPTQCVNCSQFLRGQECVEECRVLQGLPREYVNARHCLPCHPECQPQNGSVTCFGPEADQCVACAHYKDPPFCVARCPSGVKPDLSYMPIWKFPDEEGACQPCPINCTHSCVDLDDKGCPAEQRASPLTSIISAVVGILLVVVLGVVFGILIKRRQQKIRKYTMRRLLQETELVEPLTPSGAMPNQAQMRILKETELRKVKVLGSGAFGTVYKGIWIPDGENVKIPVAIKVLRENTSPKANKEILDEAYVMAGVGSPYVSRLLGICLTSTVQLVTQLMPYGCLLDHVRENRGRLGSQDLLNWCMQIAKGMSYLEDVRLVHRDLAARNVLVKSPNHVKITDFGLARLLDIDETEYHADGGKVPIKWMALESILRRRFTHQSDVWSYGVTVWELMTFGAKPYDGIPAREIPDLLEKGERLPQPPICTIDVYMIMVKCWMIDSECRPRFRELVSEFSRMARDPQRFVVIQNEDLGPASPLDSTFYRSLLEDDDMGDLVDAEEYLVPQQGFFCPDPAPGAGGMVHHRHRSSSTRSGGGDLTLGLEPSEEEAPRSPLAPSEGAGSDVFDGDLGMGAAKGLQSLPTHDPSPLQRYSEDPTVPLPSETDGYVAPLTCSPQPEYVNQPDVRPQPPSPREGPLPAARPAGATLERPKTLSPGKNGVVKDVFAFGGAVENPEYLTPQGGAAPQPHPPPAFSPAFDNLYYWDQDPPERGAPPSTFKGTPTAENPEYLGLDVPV
SMILES,viability [1] [%],Her2 level [2],viability [3],viability [4],viability [5],differential viability (reversal) ([6]; H69AR cells + 2 uM doxorubicin),"viability [6, 9] [%]","viability [6, 10] [%]",inhibition [7],inhibition [8]
CC1(C)CC(=O)CC(C)(C)N1OC(=O)c1ccccn1,106,94% (inactive),106% (inactive),94% (inactive),102% (inactive),8.9% (inactive),93.6,102,-2.3% (inactive),5.74% (inactive)
CCOC(=O)CSC1=C(C#N)C(c2ccc(Cl)cc2)C(C(=O)OC)C(=O)N1 (stereo not given),104,143% (inactive),104% (inactive),85.4% (inactive),88.5% (inactive),0.1% (inactive),88.4,88.5,-4.74% (inactive),4.83% (inactive)
COc1cccc(-c2cc(C(=O)N3CCCc4ccccc43)no2)c1,110,89.5% (inactive),110% (inactive),94.6% (inactive),92.4% (inactive),5.08% (inactive),87.4,92.4,-6.49% (inactive),-0.83% (inactive)
CCC(=O)Nc1cc(C)c(NC(=O)C23CC4CC(CC(C4)C2)C3)cn1,106,85% (inactive),106% (inactive),84.9% (inactive),107% (inactive),8.51% (inactive),98,107,-3.65% (inactive),-2.62% (inactive)
COc1ccc(C(C(C(=O)c2cccs2)N2CCOCC2)N2CCOCC2)cc1OC (stereo not given),102,112% (inactive),102% (inactive),84.3% (inactive),102% (inactive),4.94% (inactive),96.6,102,-1.97% (inactive),0% (inactive)
Cc1nn(C)cc1/C=N/O,100,105% (inactive),100% (inactive),95.8% (inactive),104% (inactive),7.1% (inactive),96.5,104,-7.47% (inactive),1.45% (inactive)
Cc1nc(N2CCN(c3ncccn3)CC2)c2oc3ccccc3c2n1,85,106% (inactive),85% (inactive),83.9% (inactive),99.4% (inactive),-11.8% (inactive),111,99.4,-5.47% (inactive),-2.06% (inactive)
CC(=O)c1ccc(NC(=O)c2cc(CC(C)C)on2)cc1,93,114% (inactive),93% (inactive),120% (inactive),89.2% (inactive),-1.95% (inactive),91.1,89.2,6.15% (inactive),-8.67% (inactive)
COc1ccc(CCNC(=O)CSc2nnc(CNc3ccc(Cl)cc3)o2)cc1OC,112,89% (inactive),112% (inactive),60.5% (inactive),84.3% (inactive),-6.59% (inactive),90.9,84.3,-0.65% (inactive),-4.29% (inactive)
O=C(C1CCCO1)N1CCN(C(c2ccccc2)c2ccccc2)CC1 (stereo not given),98.5,94% (inactive),98.5% (inactive),89.1% (inactive),96% (inactive),6.47% (inactive),89.5,96,-0.91% (inactive),2.62% (inactive)
O=S(=O)(c1ccc(OCC(O)CN2CCc3ccccc3C2)cc1)N1CCOCC1 (stereo not given),89,83.5% (inactive),89% (inactive),98.2% (inactive),87.6% (inactive),2.98% (inactive),84.6,87.6,-1.71% (inactive),-2.73% (inactive)
Cn1cccc1Cc1nnc(SCC(=O)Nc2ccccc2F)n1CCc1ccccc1,78.5,91% (inactive),78.5% (inactive),89.4% (inactive),83.7% (inactive),1.68% (inactive),82.1,83.7,1.15% (inactive),2.67% (inactive)
COc1ccc(C2(C(=O)Nc3c(C)n(C)n(-c4ccccc4)c3=O)CCCC2)cc1OC,94,91.5% (inactive),94% (inactive),98.5% (inactive),106% (inactive),21.9% (inactive),84.1,106,-2.4% (inactive),1.43% (inactive)
COC(=O)/C=c1/s/c(=C(/C#N)C(=O)N2CCOCC2)n(-c2ccccc2)c1=O,116,80.5% (inactive),116% (inactive),98.8% (inactive),88.8% (inactive),-10.8% (inactive),99.6,88.8,-7.4% (inactive),-3.17% (inactive)
CC(=O)c1c(OCC(=O)O)ccc2c(C)cc(=O)oc12,136,104% (inactive),136% (inactive),101% (inactive),91.8% (inactive),3.1% (inactive),88.7,91.8,-5.66% (inactive),6.07% (inactive)
Cn1cccc1-c1nc2ccc(NC(=O)c3ccco3)cc2[nH]1,114,93% (inactive),114% (inactive),120% (inactive),77% (inactive),-4.33% (inactive),81.4,77,-2.76% (inactive),-3.65% (inactive)
CCn1c(SCC(=O)c2ccc(Cl)cc2)nnc1-c1ccoc1C,118,104% (inactive),118% (inactive),98.2% (inactive),93.6% (inactive),4% (inactive),89.6,93.6,-2.84% (inactive),-0.98% (inactive)
CCOc1ccccc1C1CC(=O)Nc2cc3c(cc21)OCO3 (stereo not given),110,83.5% (inactive),110% (inactive),31% (inactive),23.7% (active),-37.2% (inactive),60.9,23.7,-4.61% (inactive),8.17% (inactive)
CCOc1ccc2c(c1)n(CO)c(=S)n2CO,107,74% (inactive),107% (inactive),83.6% (inactive),89.6% (inactive),2.06% (inactive),87.5,89.6,-2.53% (inactive),0.81% (inactive)
Cc1cccc(NC(=O)CC2NC3CCCCC3NC2=O)c1 (stereo not given),99.5,102% (inactive),99.5% (inactive),96.7% (inactive),93.6% (inactive),2.89% (inactive),90.7,93.6,-3.42% (inactive),-1.17% (inactive)
CCCCOC(=O)CSc1nc2c(cc1C#N)C(=O)CC(C)(C)C2,87,86% (inactive),87% (inactive),91.2% (inactive),78.8% (inactive),-10.6% (inactive),89.4,78.8,-5.13% (inactive),-2.73% (inactive)
O=C(Nc1nccs1)c1ccc(Cl)c(S(=O)(=O)N2CCCCC2)c1,89,65% (inactive),89% (inactive),84.3% (inactive),87.2% (inactive),-9.49% (inactive),96.7,87.2,-5.81% (inactive),3.83% (inactive)
CCC(=O)N1CCc2cc(S(=O)(=O)CCC(=O)Nc3nc(C)cs3)ccc21,106,85% (inactive),106% (inactive),90.5% (inactive),74.4% (inactive),7.69% (inactive),66.8,74.4,-4.8% (inactive),-5.9% (inactive)
Cc1cccc(NC(=O)c2cc3ccccc3o2)c1,142,114% (inactive),142% (inactive),75.8% (inactive),86.3% (inactive),8.2% (inactive),78.1,86.3,-7.4% (inactive),-1.27% (inactive)
O=C(CSc1nnc(-c2cnccn2)n1Cc1ccco1)c1ccc(Cl)cc1,90,81% (inactive),90% (inactive),105% (inactive),80.7% (inactive),-2.83% (inactive),83.5,80.7,-0.78% (inactive),6.5% (inactive)
COc1ccccc1NS(=O)(=O)c1ccc(OC)c(OC)c1,86,85% (inactive),86% (inactive),91.6% (inactive),99.8% (inactive),-3.15% (inactive),103,99.8,-6.62% (inactive),6.56% (inactive)
CC(=O)NCc1cccc(CNC(C)=O)n1,84.5,82.5% (inactive),84.5% (inactive),88.4% (inactive),98% (inactive),7.96% (inactive),90.1,98,-6.8% (inactive),-6.67% (inactive)
CCn1cc(C(=O)NCCN(C)CCc2ccccc2)c(=O)c2cc(S(=O)(=O)N(C)C)ccc21,90,106% (inactive),90% (inactive),75.9% (inactive),81.2% (inactive),1.48% (inactive),79.8,81.2,-1.73% (inactive),12.6% (inactive)
CCOC(=O)c1[nH]c(C)c(C(=O)Nc2ccccc2C)c1C,79.5,85% (inactive),79.5% (inactive),60.8% (inactive),19.3% (active),-46.6% (inactive),65.9,19.3,-0.9% (inactive),3.67% (inactive)
